Pf Dd2 inh: inhibitors of Plasmodium falciparum Dd2 growth; activity change, % at 10 µM; hit rate 2.3% among 94,000; P. falciparum Dd2 growth, SYBR Green, 72 h; hits give low values; AID 1159554; in the data active = activity change below about -80%; inconclusive = no clear call, values can overlap the other calls
Tcruzi prolif: T. cruzi proliferation inhibition. AID 624255. inhibition, % at 8.34 µM. hit rate 5.9% among 77,000. T. cruzi beta-gal in NIH3T3, GalScreen luminescence, 90 h;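 active = mean inhibition above about 93%, with at least 55% of replicates each passing it, limit read from the data, passing the limit was not always enough; inconclusive = only one of those two conditions holds; inactive = neither condition holds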
KDM4C inh: inhibitors of human demethylase GASC-1 KDM4C; Q9H3R0; GST-KDM4C 2-372, H3K9me3 peptide, LANCE TR-FRET; hit rate 0.15% among 96,000; inhibition, % at 12.5 µM; AID 720574;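 active = mean replicate inhibition above about 25%, with at least 55% of replicates also reaching it, limit read from the data, passing the limit was not always enough; inconclusive = only one of those two conditions met; inactive = neither condition met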
Target sequence (Q9H3R0 2-372 limits assumed): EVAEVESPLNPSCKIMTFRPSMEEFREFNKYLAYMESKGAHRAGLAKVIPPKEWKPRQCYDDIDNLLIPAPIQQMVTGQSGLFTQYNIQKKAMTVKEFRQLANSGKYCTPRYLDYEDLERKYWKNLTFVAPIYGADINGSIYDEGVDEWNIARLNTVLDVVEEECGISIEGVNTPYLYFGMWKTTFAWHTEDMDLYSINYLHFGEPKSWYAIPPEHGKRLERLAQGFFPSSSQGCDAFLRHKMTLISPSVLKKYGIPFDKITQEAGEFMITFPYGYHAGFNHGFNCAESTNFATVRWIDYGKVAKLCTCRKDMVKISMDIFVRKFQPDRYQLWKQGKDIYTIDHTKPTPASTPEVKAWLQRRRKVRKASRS
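System: N-terminal GST-fused human GASC-1 (KDM4C) fragment, residues 2-372 / Amount: 10 nM GST-KDM4C in enzyme reaction / Also added: H3K9me3 peptide with Fe(II)/2OG / Times: 30 min demethylation and 1 h detection at room temperature / Signal: LANCE TR-FRET / Read-out basis: Fall in 671/618 emission ratio as inhibition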
IDH1 R132H inh: inhibitors of human IDH1 R132H; IDH1 R132H reductase, diaphorase/resazurin fluorescence, 60 min; inhibition, % at 10 µM; hit rate 0.18% among 70,000; O75874; in the data active = inhibition above about 34%; inconclusive = no clear call, values can overlap the other calls; inactive = below about 11%
Hits are given with their value; ! = not active in a repeat. A selection: hits, their analogues and other compounds. The true share with any hit is near 5.8%.

`O=C(CCCCC(=O)N/N=C/c1cc(O)ccc1O)NO` gave IDH1 R132H inh 87.5.
Screening C[C@@H]1CN([C@H](C)CO)C(=O)c2cc(NC(=O)Cc3ccccc3)ccc2O[C@@H](C)CCCCO[C@H]1CN(C)C(=O)Nc1ccc2c(c1)OCO2 returned Pf Dd2 inh inactive, Tcruzi prolif inactive, KDM4C inh inactive and IDH1 R132H inh inactive.
CCC(=O)N[C@H]1C=C[C@H](CC(=O)NCC2CCCCC2)O[C@@H]1CO was read as Pf Dd2 inh -88, Tcruzi prolif inactive, KDM4C inh inactive and IDH1 R132H inh inactive.
Screening CCS(=O)(=O)N1CCC2(CC1)CN(S(=O)(=O)c1ccccc1)[C@@H](CO)c1c2c2ccc(OC)cc2n1C returned Pf Dd2 inh -84 and KDM4C inh inactive.
Cc1ccccc1S(=O)(=O)N1CCCCN2[C@H](C1)[C@@H](c1ccc(C#CCN(C)C)cc1)[C@@H]2CO was read as Pf Dd2 inh inactive, Tcruzi prolif inactive and KDM4C inh inactive.
CCCN1[C@@H]2c3ccc(C4=CCCC4)c(=O)n3C[C@H]1[C@H](CO)[C@H]2C(=O)NCc1ccccn1 was read as Pf Dd2 inh inactive, Tcruzi prolif inactive and KDM4C inh inactive.
For C/C=C/c1ccccc1[C@H]1[C@@H](C#N)N(C(=O)NC2CCCC2)[C@H]1CO the results were Pf Dd2 inh -82 and KDM4C inh inactive.
For O=C(C[C@H]1C=C[C@H](NC(=O)c2cccnc2)[C@H](CO)O1)NCc1ccncn1 the results were Pf Dd2 inh inactive and KDM4C inh inactive.
Screening CCCNC(=O)N1[C@H](CO)[C@H](c2ccc(C3=CCCCC3)cc2)[C@@H]1C#N returned Pf Dd2 inh inactive, Tcruzi prolif inactive, KDM4C inh inactive and IDH1 R132H inh inactive.
Screening CCCNC(=O)N1CCC2(CC1)CN(Cc1cccc(OC)c1)[C@H](CO)c1[nH]c3cc(OC)ccc3c12 returned Pf Dd2 inh inactive and KDM4C inh inactive.
Screening OC[C@@H]1[C@H](c2ccccc2)C2(CN(Cc3ccccc3)C2)N1Cc1ccncc1 returned Pf Dd2 inh inactive and KDM4C inh inactive.
`Cc1ccccc1S(=O)(=O)N1CC(=O)N2[C@H](C1)[C@@H](c1ccc(C#CC3CC3)cc1)[C@@H]2CO` gave Pf Dd2 inh inactive and KDM4C inh inactive.
Screening N[C@H]1CC[C@H](CCn2cc(C3CC3)nn2)O[C@@H]1CO returned Pf Dd2 inh inactive and KDM4C inh 31.
For COc1ccccc1CNC(=O)C[C@@H]1C=C[C@H](NC(C)=O)[C@@H](CO)O1 the results were Pf Dd2 inh inactive, Tcruzi prolif inactive, KDM4C inh inactive and IDH1 R132H inh inactive.
`C[C@@H]1CCCCO[C@@H](CN(C)C(=O)Nc2ccc(F)cc2)[C@H](C)CN([C@@H](C)CO)C(=O)c2cc(NC(=O)c3ccccc3)ccc2O1` gave Pf Dd2 inh inactive, Tcruzi prolif inactive and KDM4C inh inactive.
`C[C@@H]1CCCCO[C@H](CN(C)C(=O)Nc2ccc(F)cc2)[C@@H](C)CN([C@@H](C)CO)C(=O)c2cc(NC(=O)c3ccccc3)ccc2O1` gave Pf Dd2 inh inactive, Tcruzi prolif inactive and KDM4C inh inactive.
`CO[C@H]1CN(C)C(=O)c2cc(NC(C)=O)ccc2OC[C@@H](C)N(C(=O)CC2CC2)C[C@H]1C` gave Pf Dd2 inh inactive, Tcruzi prolif inactive, KDM4C inh 38 and IDH1 R132H inh 85.
Screening COc1ccc2c3c(n(C)c2c1)[C@H](CO)N(Cc1ccccc1)CC31CCN(S(=O)(=O)c2ccc(C)cc2)CC1 returned Pf Dd2 inh -84 and KDM4C inh inactive.
O=C(C[C@@H]1CC[C@@H]2[C@H](COC[C@@H](O)CN2C(=O)Nc2ccc(Cl)c(Cl)c2)O1)NCc1ccccc1 was read as Pf Dd2 inh inactive, Tcruzi prolif inactive and KDM4C inh inactive.
For COc1ccccc1C#Cc1ccc([C@@H]2[C@@H](C#N)N(C(=O)C3CCCCC3)[C@H]2CO)cc1 the results were Pf Dd2 inh -91 and Tcruzi prolif inactive.
N#C[C@@H]1[C@H](c2ccc(C#Cc3ccccc3F)cc2)[C@H](CO)N1C(=O)C1CCCC1 was read as Pf Dd2 inh -88 and KDM4C inh inactive.
Screening COc1ccccc1C#Cc1ccc([C@H]2[C@@H](CO)N3CCCCN(S(C)(=O)=O)C[C@H]23)cc1 returned Pf Dd2 inh inactive, Tcruzi prolif inactive and KDM4C inh inactive.
CCCN(C)C[C@H]1Oc2ncc(C#Cc3ccc(F)cc3)cc2C(=O)N([C@@H](C)CO)C[C@H]1C was read as Pf Dd2 inh -86, Tcruzi prolif inactive, KDM4C inh inactive and IDH1 R132H inh inactive.
COc1ccc2c3c([nH]c2c1)[C@H](CO)N(Cc1ccccn1)CC31CCN(Cc2cccc(F)c2)CC1 was read as Pf Dd2 inh inactive and KDM4C inh inactive.
Screening N#C[C@H]1[C@@H](c2ccc(C#Cc3ccccc3F)cc2)[C@@H](CO)N1C(=O)C1CCCCC1 returned Pf Dd2 inh -93, Tcruzi prolif inactive, KDM4C inh inactive and IDH1 R132H inh inactive.
COc1ccc(NC(=O)Nc2ccc3c(c2)C(=O)N([C@H](C)CO)C[C@@H](C)[C@H](CN(C)Cc2ccc(C(F)(F)F)cc2)OCCCC[C@H](C)O3)cc1 was read as Pf Dd2 inh -87.0, Tcruzi prolif inactive, KDM4C inh inactive and IDH1 R132H inh inactive.
Screening Cc1ccccc1/C=N/NC(=O)CCCCCC(=O)O returned IDH1 R132H inh inactive.
C[C@H](CO)N1C[C@H](C)[C@@H](CN(C)S(=O)(=O)c2ccccc2)OCCCC[C@H](C)Oc2ccc(NS(C)(=O)=O)cc2C1=O was read as Pf Dd2 inh inactive, Tcruzi prolif inactive, KDM4C inh inactive and IDH1 R132H inh inactive.
Screening C[C@@H]1CN([C@H](C)CO)C(=O)c2ccccc2-c2ccccc2CO[C@@H]1CN(C)Cc1ccc(C(F)(F)F)cc1 returned Pf Dd2 inh -87 and KDM4C inh inactive.
Screening C[C@H]1CN([C@@H](C)CO)C(=O)c2c(c3ccccc3n2C)-c2ccccc2CO[C@@H]1CN(C)Cc1cccc(C(F)(F)F)c1 returned Pf Dd2 inh -82 and KDM4C inh inactive.
C[C@H](CO)N1C[C@H](C)[C@@H](CN(C)C)Oc2cc(C#Cc3ccccn3)ccc2S1(=O)=O was read as Pf Dd2 inh inactive, KDM4C inh inactive and IDH1 R132H inh inactive.
For CN(CC(=O)Nc1ccccc1C#N)S(=O)(=O)c1ccccc1 the results were IDH1 R132H inh inactive.
COc1ccc(C#Cc2ccc3c(c2)O[C@@H](CN(C)C(=O)Nc2cccc(OC)c2)[C@@H](C)CN([C@H](C)CO)S3(=O)=O)cc1 was read as Pf Dd2 inh -89, Tcruzi prolif inactive and KDM4C inh inactive.

High-throughput results (PubChem)
